Measurements of several laboratories.
Protocols differ between the studies behind these lines.
Target: Receptor tyrosine-protein kinase erbB-2 (ERBB2, Homo sapiens, UniProt P04626)

Structure (SMILES)	observed	mode	technique	concentration	measurement	value
Cn1cc(-c2cc(F)cc(N3CCn4c(cc5c4CCCC5)C3=O)c2CO)cc(Nc2ccc(N3CCN(C4COC4)CC3)cn2)c1=O	enzyme activity	inhibitor	–	0.1 µM	inhibition	7%
c1ccc(C(NCCNC(c2ccccc2)c2ccccc2)c2ccccc2)cc1	enzyme activity	inhibitor	–	10 µM	inhibition	-7%
Cc1nn(C)cc1-c1nc2c(N3CCN(Cc4ccc(Cl)cc4)CC3)c(Cl)cnc2[nH]1	binding	–	competition with immobilised ligand	1 µM	remaining binding	70%
C#Cc1n[nH]c2c(-c3cn([C@@H](C)c4ccccn4)c(=O)[nH]c3=O)cc(F)cc12	enzyme activity	inhibitor	–	0.1 µM	inhibition	-0.7%
Nc1ncc(-c2nc(N3CCOCC3)nc(N3CCOCC3)n2)c(C(F)F)n1	binding	–	competition with immobilised ligand	10 µM	remaining binding	65%
N#CC1(c2ccccn2)CCN(Cc2cc(C(=O)O)c(=O)n3ccccc23)CC1	cell-free assay	–	competition with immobilised ligand	1 µM	remaining binding	96%
COc1cc(Nc2ncc(F)c(Nc3ccc4c(n3)NC(=O)C(C)(C)O4)n2)cc(OC)c1OC	binding	–	competition with immobilised ligand	10 µM	inhibition	70%
O=c1[nH]c2ccccc2n1C1CCN(Cc2ccc(-c3[nH]c4cc5ncnc5cc4nc3-c3ccccc3)cc2)CC1	cell-free assay	–	–	0.5 µM	remaining signal	88.9%
C[C@H](C(=O)N[C@H]1COc2ccccc2[C@@H]1S(C)(=O)=O)c1ccc(F)cc1	enzyme activity	inhibitor	–	10 µM	inhibition	0%
COc1ncccc1-c1cnn2ccc(N3CCN(C(=O)OC(C)C)CC3)nc12	binding	–	competition with immobilised ligand	1 µM	remaining binding	92%
CC(C)(C)c1cc(C=C(C#N)C#N)cc(Br)c1O	enzyme activity	inhibitor	–	0.5 µM	remaining activity	95.7%
C#Cc1n[nH]c2c(-c3cn([C@@H](C)c4ccccc4)c(=O)[nH]c3=O)cc(F)cc12	enzyme activity	inhibitor	–	0.1 µM	inhibition	-8.5%
Cn1cncc1[C@@](O)(COc1ccc(C#N)cc1-c1ccc(OC(F)(F)F)cc1)c1ccc(C#N)cc1	cell-free assay	–	competition with immobilised ligand	1 µM	remaining binding	94%
Cn1cc(-c2cccc(N3CCc4c(sc5c4CC(C)(C)C5)C3=O)c2CO)cc(Nc2ccncn2)c1=O	enzyme activity	inhibitor	–	1 µM	inhibition	54%
